These results are taken from ChEMBL document CHEMBL1158058, “Cardenolide glycosides from Pergularia tomentosa and their proapoptotic activity in Kaposi's sarcoma cells” (2006).

Active and inactive are the calls of the source. No cut-off for these calls is given here.

Experiment [1] has as its system KS. Nature of the experiment: Cytotoxicity against human KS cells at >1 uM after 24 hrs. Format: functional, cell-based.
Experiment [2] deals with KS. Nature of the experiment: Cytotoxicity against human KS cells after 24 hrs by XTT assay. Format: functional, cell-based. The essentials: (§1)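 KS cells (from HIV-1 patients, spontaneously immortalized) seeded at 5 × 10^3 cells/well and left to attach 24 h. Washed in HBSS-10 mM Hepes, serum-starved 12 h, then exposed at 37 °C for 24 h in fresh serum-free medium to a range of concentrations (DMSO vehicle). Washed, then cell number by XTT (OD 490 nm) and Coulter counter. At least three independent experiments in duplicate, mean ± SEM.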
(Formazan colour is commonly taken as a measure of viable cells.)

Experiment [3] is described as follows: Induction of apoptosis in human KS cells assessed as DNA fragmentation at 10 uM […] by FACS relative to control. Format: functional. The essentials: (§2)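 KS cells serum-starved 12 h and washed with HBSS-10 mM HEPES. Preincubated 1 h at 37 °C with compound (1 or 10 µM) in DMSO (final <0.1%), washed, then cultured 24 h in 1% FBS medium. Hypodiploid (sub-G1) fraction counted by FACS against control.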

The test system of experiment [4] is KS. Nature of the experiment: Induction of apoptosis in human KS cells assessed as caspase 3 activity at 10 uM by DEVD-AFC fluorimetric assay. Format: functional, cell-based. The essentials: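 KS cells handled as in the treatment protocol (12 h starvation, 1 h 37 °C exposure at 10 µM in DMSO, 24 h further culture in 1% FBS). Lysates incubated with the caspase-3 substrate DEVD-AFC. Fluorescence read as fold over untreated. Three independent experiments in duplicate (n = 6), mean ± SEM.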

Experiment [5] has as its system KS. Nature of the experiment: Cytotoxicity against human KS cells after 24 hrs by coulter counter. It counts as functional, cell-based. The method in brief:
as §1

A short description of experiment [6]: Induction of apoptosis in human KS cells assessed as DNA fragmentation at 1 uM […] by FACS relative to control. It counts as functional. The method in brief:
as §2
(In flow cytometry, cells or beads pass a laser one at a time.)

For experiment [7], the system named is KS. Briefly: Effect on human KS cell survival assessed as cell detachment at >1 uM by micrograph analysis. It counts as functional, cell-based.

In the case of `C[C@]12CC[C@H]3[C@@H](CC[C@H]4C[C@H]5O[C@@H]6O[C@H](CO)C[C@@H](O)[C@]6(O)O[C@@H]5C[C@@]43CO)[C@@]1(O)CC[C@@H]2C1=CC(=O)OC1`, the outcome in the experiment on KS [1] and in the experiment on KS [4] was Active. For the same compound, the Activity entry in the experiment on KS [2] was “Dose-dependent effect”; in experiment [3], 45%; with KS [5], “Dose-dependent effect”.
Take `C[C@@H]1C[C@@H](O)[C@]2(O)O[C@@H]3C[C@@]4(CO)[C@@H](CC[C@@H]5[C@@H]4C[C@@H](O)[C@]4(C)[C@@H](C6=CC(=O)OC6)CC[C@]54O)C[C@H]3O[C@@H]2O1`: the result in the experiment on KS [1] and in the experiment on KS [4] was Active. For the same compound, the values for the Activity result (with KS [2]; in experiment [3]; with KS [5]) were “Dose-dependent effect”, 45% and “Dose-dependent effect”, respectively.
On to `C[C@]12[C@H](O)C[C@H]3[C@@H](CC[C@H]4C[C@H]5O[C@@H]6O[C@H](CO)C[C@@H](O)[C@]6(O)O[C@@H]5C[C@@]43CO)[C@@]1(O)CC[C@@H]2C1=CC(=O)OC1` [GHALAKINOSIDE], for which the outcome in the experiment on KS [1] and with KS [4] was Active. For the same compound, the Activity result is “Dose-dependent effect” in the experiment with KS [2], 45% in experiment [3] and “Dose-dependent effect” in the experiment with KS [5].
For the compound `C[C@@H]1C[C@@H](O)[C@]2(O)O[C@@H]3C[C@@]4(C=O)[C@@H](CC[C@@H]5[C@@H]4CC[C@]4(C)[C@@H](C6=CC(=O)OC6)CC[C@]54O)C[C@H]3O[C@@H]2O1` [CALACTIN], the outcome in the experiment on KS [1] and in the experiment on KS [4] was Active. The Activity result in the experiment on KS [2] was “Dose-dependent effect”; in experiment [3] it was 45%; with KS [5], “Dose-dependent effect”.
Consider `C[C@@H]1C[C@@H](O[C@@H]2O[C@H](CO)[C@@H](O)[C@H](O)[C@H]2O)[C@]2(O)O[C@@H]3C[C@@]4(C=O)[C@@H](CC[C@@H]5[C@@H]4CC[C@]4(C)[C@@H](C6=CC(=O)OC6)CC[C@]54O)C[C@H]3O[C@@H]2O1`, for which the outcome in the experiment with KS [1], in the experiment with KS [7] and in the experiment on KS [4] was Active. The Activity was 35% in experiment [6], “Dose-dependent effect” with KS [2], 45% in experiment [3] and “Dose-dependent effect” with KS [5].
